NPR1 activator: GC-A (human) enzyme activation. P16066. HEK293 GC-A cells, cGMP TR-FRET, EC30 ANP; 0% at EC30 ANP, 100% saturating ANP. activation, % at 10 µM. 370,000 compounds, 0.14% hits; in the data active = activation above about 40%
NSD2 HMT inh: NSD2 (human) methyltransferase inhibition | 310,000 compounds, 0.54% hits | NSD2 peptide methylation, AlphaScreen, 120 min | O96028 | inhibition, % at 12.5 µM | AID 743445; in the data active = inhibition above about 50%
CaV13 ICDI inh: Primary screen for inhibitors of IQ motif and Ca2+-dependent inactivation inhibitor domain binding in CACNA1D, Förster resonance energy transfer in living cells, …. inhibition, % at 12.3 µM. AID 743397. 340,000 compounds, 0.098% hits. HEK cells, CFP/YFP FRET ICDI-IQ, plate reader, 10 min; percent FRET-ratio fall versus neutral wells;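 active = mean replicate inhibition of at least 30% and at least 1% of replicates passing that level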;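 also: 0% = median of the neutral control wells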
NPR2 activator: GC-B (human) receptor activation. HEK293-GC-B cells, CNP EC30, cGMP TR-FRET; 0% at EC30 CNP, 100% saturating CNP. activation, % at 10 µM. AID 1920062. P20594. 370,000 compounds, 0.11% hits;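 active = activation at 10 µM reaching about 35% in either raw or pattern-adjusted values, limit read from the data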
Target sequence (P20594 whole entry, looked up): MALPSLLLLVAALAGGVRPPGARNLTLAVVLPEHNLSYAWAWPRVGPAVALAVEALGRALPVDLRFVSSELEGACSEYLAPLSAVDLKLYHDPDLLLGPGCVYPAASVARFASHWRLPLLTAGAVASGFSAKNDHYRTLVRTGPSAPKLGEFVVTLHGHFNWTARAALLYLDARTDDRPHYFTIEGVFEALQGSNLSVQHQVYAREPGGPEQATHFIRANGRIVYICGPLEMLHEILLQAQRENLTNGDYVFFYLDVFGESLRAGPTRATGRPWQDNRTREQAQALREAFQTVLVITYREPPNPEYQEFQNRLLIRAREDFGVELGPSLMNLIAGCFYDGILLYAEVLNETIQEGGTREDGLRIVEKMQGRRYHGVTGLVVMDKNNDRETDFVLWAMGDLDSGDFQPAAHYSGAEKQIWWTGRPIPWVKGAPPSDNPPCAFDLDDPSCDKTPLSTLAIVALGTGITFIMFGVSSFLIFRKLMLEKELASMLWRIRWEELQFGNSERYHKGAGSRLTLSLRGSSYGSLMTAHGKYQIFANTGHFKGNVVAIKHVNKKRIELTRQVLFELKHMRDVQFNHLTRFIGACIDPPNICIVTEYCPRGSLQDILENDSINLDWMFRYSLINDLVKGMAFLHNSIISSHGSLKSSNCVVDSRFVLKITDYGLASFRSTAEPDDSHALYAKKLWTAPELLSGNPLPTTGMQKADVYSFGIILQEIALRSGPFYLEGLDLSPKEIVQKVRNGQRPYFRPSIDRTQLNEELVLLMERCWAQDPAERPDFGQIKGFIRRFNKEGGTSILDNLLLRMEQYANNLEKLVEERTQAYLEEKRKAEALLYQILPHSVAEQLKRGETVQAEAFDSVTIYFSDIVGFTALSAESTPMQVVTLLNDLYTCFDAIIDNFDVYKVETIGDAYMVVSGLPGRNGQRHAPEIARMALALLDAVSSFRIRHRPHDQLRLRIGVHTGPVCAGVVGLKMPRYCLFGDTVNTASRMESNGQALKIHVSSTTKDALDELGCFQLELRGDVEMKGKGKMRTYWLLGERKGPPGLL
Casp6 inh: caspase-6 (human) enzyme inhibition. inhibition, % at 12.5 µM. purified caspase-6, Z-VEID-R110 cleavage fluorescence. 350,000 compounds, 0.53% hits. AID 686996. P55212;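 active = mean inhibition across replicates at least about 35%, with every replicate also reaching that limit, limit read from the data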;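 also: 0% = median of neutral control wells and 100% = no fluorescence left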
FN deposition inh: fibronectin deposition inhibition; AH1F fibroblasts, Alexa488-fibronectin deposition fluorescence, overnight; inhibition, % at 12.6 µM; AID 743247; 350,000 compounds, 0.086% hits;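 active = mean inhibition across replicates of 30% or more, regardless of how many single replicates reach that level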;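 also: positive control wells lacked labelled fibronectin entirely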
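Assay system: AH1F fibroblasts / Quantity: 10000 cells per well / Medium: DMEM plus 2% serum, read in PBS / Reagent: labelled fibronectin 24 nM / Dosing: single dose, pinned / Times: 1 h cell attachment, overnight exposure to compound and label / Signal: fluorescence, ex 485 nm, em 525 nm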
An asterisk follows results filed as active; . = no result given. An excerpt weighted towards active compounds, which were near 0.99% of everything screened.

SMILES	NPR1 activator	NSD2 HMT inh	CaV13 ICDI inh	NPR2 activator	Casp6 inh	FN deposition inh
CN(C)CC1CCC/C(=C\c2ccc(OC(=O)c3ccc(Cl)cc3)cc2)C1=O (stereo unspecified)	40*	.	-5	4	0	-1
Cc1csc(NC(=O)CSc2nc3[nH]c(=O)cc(O)c3s2)n1	-3	-9	-6	1	-1	.
COc1cc2cccc(OC)c(=O)c2c(OC)c1OC	0	.	.	4	3	.
CC(C)(C)[S@@](=O)N1Cc2cc(C(=O)NCc3ccccc3F)nc(-c3cccc(-c4cncnc4)c3)c2[C@H]1CCO	.	.	.	.	0	31*
C=C(C)C(=O)Nc1cccc(C2=NOC3(C2)C[C@@H](C(N)=O)N(C(=O)C(=C)C)C3)c1 (stereo partly specified)	4	.	4	4	38*	-7
Cc1ccc(/C=C2/C(=O)ON=C2c2ccccc2)o1	39	10	-3	33	60*	-3
C[C@@H]1CN([C@H](C)CO)S(=O)(=O)c2ccc(/C=C/c3ccccc3)cc2O[C@@H]1CN(C)C(=O)c1ccc2c(c1)OCO2	.	.	.	.	-3	.
Cc1cnc(NC(=O)c2ccc3c(c2)OCCO3)s1	-2	0	-5	0	36*	10
O=C(O)c1ccc(-c2ccc(/C=C3\NC(=O)N(Cc4ccc(Cl)cc4)C3=O)o2)cc1	-9	6	48*	-3	8	9
CCOC(=O)CSc1cc(-c2ccccc2)nc2ncnn12	36	9	-2	42*	1	-3
O=[N+]([O-])c1cc2c(cc1/C=N/NS(=O)(=O)c1ccc(Br)cc1)OCO2	1	15	-4	7	44*	4
CN(C)C(=O)c1cccc(-c2ccc3c(c2)[C@@H]2[C@@H](CCN2C(=O)C2CCC2)[C@@H](CO)N3)c1	.	.	.	.	-1	-12
CS(=O)(=O)N(CC(=O)N1CCCC1)Cc1ccc(Cl)cc1	1	-2	-14	1	.	1
O=C(NCC(c1ccco1)N1CCc2ccccc2C1)c1ccc(Cl)cc1 (stereo unspecified)	-3	0	-6	-4	63*	5
COc1cccc(-c2ccc([C@H]3[C@@H](C#N)N(C(=O)Cc4ccccc4)[C@@H]3CO)cc2)c1	.	.	.	.	-1	-5
C=C(C)C(=O)Nc1cccc(C2=NOC3(C2)C[C@H](C(N)=O)N(C(=O)COc2ccc(Cl)cc2)C3)c1 (stereo partly specified)	-1	.	-13	4	51*	-13
O=C1CCCc2c1cc(-c1ccccc1)n2-c1ccc(O)cc1	75*	-1	-15	6	1	4
Cc1cccc(/C=C(\C(=O)O)c2ccc(S(=O)(=O)N3CCCC3)s2)c1	-4	9	-6	-3	52*	.
CCCSc1nc2c(c(=O)[nH]c(=O)n2C)n1Cc1ccc(C)cc1	21	45	-3	26	.	0
COc1cccc(CNC(=O)C[C@@H]2C=C[C@H](NS(=O)(=O)c3ccccc3OC)[C@@H](CO)O2)c1	.	.	.	.	0	.
CCOC(=O)C(C)N1C(=O)S/C(=C\c2ccc(-c3ccccc3C(=O)O)o2)C1=O (stereo unspecified)	1	49	-6	3	60*	-4
CO[C@H]1CN(C)C(=O)c2cc(NC(=O)Nc3ccccc3)ccc2OC[C@@H](C)N(C(=O)Nc2c(C)noc2C)C[C@H]1C	.	.	.	.	36*	0
O=C(O)CC1S/C(=N/N=C/c2ccc(-c3ccc(Cl)c([N+](=O)[O-])c3)o2)NC1=O (stereo unspecified)	0	3	-4	1	35*	3
CCOC(=O)C(CCCCP(=O)(c1ccccc1)c1ccccc1)(NC(C)=O)C(=O)OCC	0	15	-14	3	-1	6
COc1ccc2c3c(n(C)c2c1)[C@@H](CO)N(CC1CC1)CC31CCN(C(=O)c2ccc(F)cc2)CC1	.	.	.	.	-6	.
SMILES	NPR1 activator	NSD2 HMT inh	CaV13 ICDI inh	NPR2 activator	Casp6 inh	FN deposition inh
O=c1oc2cc(O)ccc2cc1S(=O)(=O)c1ccccc1	2	-7	31*	0	5	4
CO[C@H]1CN(C)C(=O)c2cc(NC(=O)CC(F)(F)F)ccc2OC[C@@H](C)N(C(=O)C2CC2)C[C@H]1C	.	.	.	.	-1	16
COC(=O)C1=C(O)/C(=C\c2ccc(CNS(=O)(=O)c3ccc(Cl)cc3)o2)N=C1C	0	-2	.	-3	49*	.
Cc1ccn2cc(-c3ccc(NC(=O)c4ccco4)cc3)nc2c1	1	-1	-4	-2	.	32*
CCN(Cc1ccncc1)C(=O)c1cccc(S(=O)(=O)N(C)c2ccccc2)c1	.	0	.	.	.	.
CCn1c(C)cc(/C=C2\NC(=O)N(Cc3ccc(Cl)cc3)C2=O)c1C	19	4	-5	49*	.	4
O=[N+]([O-])c1ccc(N=Nc2ccc(O)cc2O)cc1	13	37	-6	4	.	-2
O=C(C[C@H]1CC[C@@H](NS(=O)(=O)c2ccccc2)[C@H](CO)O1)NCc1ccncn1	.	.	.	.	-2	.
COC(=O)c1cc(-c2ccc(Br)cc2)on1	59*	.	-7	8	-1	7
c1ccc(CN2CN=C(Nc3nc4ccccc4s3)NC2)cc1	3	1	.	-5	.	5
O=C1NC(=O)/C(=C/c2cccc3ccccc23)S1	2	3	-19	-3	9	-2
CCCNC(=O)Nc1ccc2c(c1)C(=O)N(C)C[C@@H](OC)[C@@H](C)CN(Cc1ccncc1)[C@@H](C)CO2	.	.	.	.	.	6
COCCn1c(=N)c(S(=O)(=O)c2ccc(F)cc2)cc2c(=O)n3ccccc3nc21	6	-3	104*	3	-1	-2
COc1ccccc1NC(=O)N[C@@H]1CC[C@@H](CCNS(=O)(=O)c2ccc(F)cc2)O[C@H]1CO	.	.	.	.	0	.
C[C@H]1CN([C@@H](C)CO)C(=O)c2cc(C3=CCCCC3)cnc2O[C@H]1CN(C)C(=O)c1ccc2c(c1)OCO2	.	.	.	.	-1	-2
O=C(NCC(=O)N1CC=C(c2ccccc2)CC1)c1ccccc1Br	2	-3	.	0	80*	.
O=C(/C=C/c1ccc(Cl)cc1Cl)Nc1ccc(-c2nnc3n2CCCCC3)cc1	.	0	.	.	.	.
COC1=C(Nc2ccccc2)C(=O)c2ccccc2C1=O	-9	75*	-6	-6	.	.
O=C(NC[C@@H]1CC[C@@H]2[C@@H](CN2C(=O)C2CCOCC2)O1)c1cccnc1	.	.	.	.	-5	.

Bioassay records: PubChem, several laboratories
